Test results as given in PMC11707965 (Journal of Biomaterials Applications, 2024).
Where two headings read alike, the source gives them in different places.

What was measured:
[1] = system: Staphylococcus aureus ATCC 29213; assay: Broth macrodilution antimicrobial susceptibility; assay type: cell-based; conditions: S. aureus ATCC 29213; two-fold dilution from 3% boric acid / 9% zinc borate
[2] = system: Enterococcus faecalis ATCC 29212; assay: Broth macrodilution antimicrobial susceptibility; assay type: cell-based; conditions: E. faecalis ATCC 29212; two-fold dilution from 3% boric acid / 9% zinc borate
Procedure, shortened: (§1)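 Broth macrodilution run per CLSI recommendations in Cationized Mueller Hinton Broth. Ten tubes per strain held two-fold serial dilutions of boric acid (top 3%) or zinc borate (top 9%). MIC was read from the tubes. For MBC, every tube without growth was subcultured onto solid medium, and MBC was the lowest concentration giving no growth.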

[3] = system: Streptococcus pyogenes ATCC 19615; assay: Broth macrodilution antimicrobial susceptibility; assay type: cell-based; conditions: S. pyogenes ATCC 19615; two-fold dilution from 3% boric acid / 9% zinc borate
Procedure, shortened: as §1

[4] = system: Escherichia coli ATCC 25922; assay: Broth macrodilution antimicrobial susceptibility; assay type: cell-based; conditions: E. coli ATCC 25922; two-fold dilution from 3% boric acid / 9% zinc borate
Procedure, shortened: as §1

[5] = system: Klebsiella pneumoniae ATCC 700603; assay: Broth macrodilution antimicrobial susceptibility; assay type: cell-based; conditions: K. pneumoniae ATCC 700603; two-fold dilution from 3% boric acid / 9% zinc borate
Procedure, shortened: as §1

[6] = system: Pseudomonas aeruginosa ATCC 9027; assay: Broth macrodilution antimicrobial susceptibility; assay type: cell-based; conditions: P. aeruginosa ATCC 9027; two-fold dilution from 3% boric acid / 9% zinc borate
Procedure, shortened: as §1

[7] = system: Acinetobacter baumannii ATCC 19606; assay: Broth macrodilution antimicrobial susceptibility; assay type: cell-based; conditions: A. baumannii ATCC 19606; two-fold dilution from 3% boric acid / 9% zinc borate
Procedure, shortened: as §1

[8] = system: Proteus mirabilis ATCC 25933; assay: Broth macrodilution antimicrobial susceptibility; assay type: cell-based; conditions: P. mirabilis ATCC 25933; two-fold dilution from 3% boric acid / 9% zinc borate
Procedure, shortened: as §1

[9] = system: Candida albicans ATCC 10231; assay: Broth macrodilution antimicrobial susceptibility; assay type: cell-based; conditions: C. albicans ATCC 10231; two-fold dilution from 3% boric acid / 9% zinc borate
Procedure, shortened: (§2)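 Fungal strains were tested by CLSI-based broth macrodilution in RPMI 1640. Each strain had ten tubes of two-fold serial dilutions starting at 3% boric acid or 9% zinc borate. Tubes showing no growth were plated onto solid media to find the lowest concentration without growth (MBC).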

[10] = system: Aspergillus niger ATCC 16888; assay: Broth macrodilution antimicrobial susceptibility; assay type: cell-based; conditions: A. niger ATCC 16888; two-fold dilution from 3% boric acid / 9% zinc borate
Procedure, shortened: as §2

[11] = system: L929 (mouse fibroblast) cell line; assay: Cytotoxicity / cell viability by MTT method; assay type: cell-based; conditions: for IC50: read-out: IC50 dose that caused 50% decrease in cell proliferation, L929 cells, MTT
L929 cells = assay: Cell migration test; assay type: cell-based, mouse; conditions: 24 h vs 0 h
Procedure, shortened: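 L929 fibroblasts (ATCC) were grown in DMEM with 10% FBS at 37°C and 5% CO₂. After the fourth passage they were seeded into 24-well plates at 2 × 10⁵ cells/ml and left 24 h to form a monolayer. Each well got one vertical scratch with a sterile pipette tip and was imaged at 0 h. Treatment followed (zinc borate 0.10–0.001 mM; boric acid 1000–0.001 mM), with re-imaging at 12 and 24 h (10x) to measure closure percentage.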

[12] = system: L929 (mouse fibroblast) cell line; assay: Antioxidant ability: protection against H2O2 oxidative stress, MTT method; assay type: cell-based; conditions: read-out: EC50 dose, which increased the proliferative concentration by 50%, L929 cells, 0.4 mM H2O2 stress

Row | Compound | MBC (%) [1] [%] | MIC (%) [2] [%] | MBC (%) [3] [%] | MIC (%) [3] [%] | MBC (%) [4] [%] | MIC (%) [4] [%] | MIC (%) [5] [%] | MIC (%) [7] [%] | MBC (%) [8] [%] | MIC (%) [8] [%] | MBC (%) [9] [%] | MBC (%) [10] [%] | migration recovery (closure) percentage (L929 cells; 0.025 mM) [%] | other results
1 | OB(O)O [Boric acid, Boric Acid] | 0.75 | 1.5 | 3 | 0.0058 | 1.5 | 0.375 | 0.75 | 0.375 | 3 | 0.75 | 0.0058 | 0.1875 | 81.05 | MIC (%) [1]: 0.75%; MBC (%) [6]: no bactericidal effect; MIC (%) [6]: 0.75%; Proliferative or inhibitory effect on L929 cells versus control ([11]; 0.001 mM-1000 mM, 24th, 48th, 72nd hours, except 100 mM and 500 mM at 24th hour, 100 mM at 48th hour): no significant proliferation or inhibition was observed; migration recovery (closure) percentage (L929 cells; 0.001 mM): 86.91%; migration recovery (closure) percentage (L929 cells; 0.01 mM): 70.81%; migration recovery (closure) percentage (L929 cells; 0.05 mM): 83.57%; migration recovery (closure) percentage (L929 cells; 0.10 mM): 77.98%; migration recovery (closure) percentage (L929 cells; 0.25 mM): 86.54%; migration recovery (closure) percentage (L929 cells; 0.50 mM): 80.92%; migration recovery (closure) percentage (L929 cells; 0.75 mM): 83.24%; migration recovery (closure) percentage (L929 cells; 1 mM): 73.18%; migration recovery (closure) percentage (L929 cells; 50 mM): 87.55%; migration recovery (closure) percentage (L929 cells; 250 mM): 75.56%; migration recovery (closure) percentage (L929 cells; 500 mM): 70.05%; migration recovery (closure) percentage (L929 cells; 750 mM): 81.62%; migration recovery (closure) percentage (L929 cells; 1000 mM): 62.46%
2 | Zinc borate | 4.5 | 0.0351 | 0.2812 | 0.0175 | 0.5625 | 0.0351 | 0.1406 | 1.125 | >9 | 4.5 | 0.0175 | >9 | 88.13 | MBC (%) [2]: >9%; MBC (%) [5]: 2.25%; MBC (%) [7]: 9%; IC50 ([11]; 24th hour): 133 µM; IC50 ([11]; 48th hour): 197 µM; IC50 ([11]; 72nd hour): 142 µM; EC50 ([12]; 24th hour): 51 µM; EC50 ([12]; 48th hour): 15 µM; EC50 ([12]; 72nd hour): 11 µM
